Data on 20 molecules can be found in ChEMBL document CHEMBL1131244, “New alkenyldiarylmethanes with enhanced potencies as anti-HIV agents which act as non-nucleoside reverse transcriptase inhibitors” (J Med Chem, 1998).

Assay [1] concerns the target Human immunodeficiency virus type 1 reverse transcriptase (Human immunodeficiency virus 1, UniProt Q72547). Description: Inhibitory activity against human immunodeficiency virus (HIV) - 1 reverse transcriptase with rCdG as the template primer. The method in brief:
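Reactions stopped with ice-cold 10% trichloroacetate, filtered through GF/C membrane, washed with ethanol, radiolabel counted by Cerenkov counting. AZTTP and nevirapine as positive controls; IC50 reported.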

Assay [2] deals with CEM-SS. Description: Inhibitory concentration for cytopathicity of HIV-1 RF in CEM-SS cells; NA means there was no observed inhibition of HIV-1 cytopathicity up to the cytotoxic concentration in uninfected cells. The assay is classed as functional, cell-based. Put shortly: (§1)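 XTT cytoprotection assay in CEM-SS cells infected with HIV-1 RF, with uninfected cultures for cytotoxicity, in presence of fetal calf serum. Data as percent of uninfected drug-free control. EC50 is 50% protection from cytopathicity; CC50 is 50% cell death in uninfected cells; TI = CC50/EC50. Triplicates on each of two sister plates, plate EC50s averaged. Confirmed by supernatant RT and p24.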

A further assay relates to CCRF-CEM. In words: The compound is evaluated for the cytotoxic concentration for the mock-infected CEM cells. The assay is classed as functional. The conditions noted are these: Homo sapiens. The method in brief: as §1
Assay [3] has as its system CEM-SS. Description: The compound is evaluated for the therapeutic index, which is the CC50 divided by the EC50. It is filed as functional. The method in brief: as §1
Assay [4] relates to CEM-SS. In words: Inhibitory concentration for cytopathicity of HIV-1 in CEM-SS cells. The assay is classed as functional, cell-based. The conditions noted are these: Homo sapiens. The method in brief:
as §1

`CCCCCC=C(c1ccc(OC)c(C(=O)OC)c1)c1ccc(OC)c(C(=O)OC)c1` yielded an IC50 in assay [1] of 3.2 µM. Further, the EC50 entry in the assay with CEM-SS [2] is “Not Active”. Further, the midpoint of cytotoxicity with CCRF-CEM, the CC50, lay at 14 µM.

In assay [1], `COC(=O)C=C(c1cc(Cl)c(OC)c(C(=O)OC)c1)c1cc(Cl)c(OC)c(C(=O)OC)c1` registered an IC50 of 16 µM. Moreover, the EC50 result in the assay with CEM-SS [2] is reported as “Not Active”. In the assay with CCRF-CEM, this molecule returned a 50% cytotoxic concentration (CC50) of 25 µM.

The molecule `CC=C(c1cc(Br)c(OC)c(C(=O)OC)c1)c1cc(Br)c(OC)c(C(=O)OC)c1` returned an IC50 in assay [1] of 26 µM. Further, the EC50 result in the assay on CEM-SS [2] is given as “Not Active”. In the assay with CCRF-CEM, the CC50 worked out at 10 µM.

Molecule `C=C(c1cc(Br)c(OC)c(C(=O)OC)c1)c1cc(Br)c(OC)c(C(=O)OC)c1` showed an IC50 in assay [1] greater than 100 µM. In addition, the EC50 entry with CEM-SS [2] is given as “Not Active”. Moreover, in the assay on CCRF-CEM, the CC50 was found to be 316 µM.

For the molecule `COc1c(Cl)cc(C(=CCC(=O)O)c2cc(Cl)c(OC)c(C(=O)O)c2)cc1C(=O)O`, the IC50 in assay [1] was greater than 100 µM. For the same molecule, the EC50 entry in the assay with CEM-SS [2] is “Not Active”. For the same molecule, the CC50 with CCRF-CEM is greater than 316 µM.

With `COC(=O)c1cc(C(=CC(=O)O)c2cc(Cl)c(OC)c(C(=O)OC)c2)cc(Cl)c1OC`, the half-inhibitory concentration (IC50) in assay [1] was greater than 100 µM. For the same molecule, in the assay with CEM-SS [2], the half-maximal effective concentration (EC50) result is “Not Active”. The molecule further yielded a CC50 with CCRF-CEM of 48 µM.

For the molecule `CCCCCC1OC1(c1cc(Br)c(OC)c(C(=O)OC)c1)c1cc(Br)c(OC)c(C(=O)OC)c1` (stereo not drawn), in assay [1], half-maximal inhibition (IC50) was put at 5.6 µM. In the assay on CEM-SS [2], the EC50 entry is on record as “Not Active”. The molecule further gave a 50% cytotoxic concentration (CC50) with CCRF-CEM greater than 100 µM.

Consider `COc1c(Cl)cc(C(=CCCCC(=O)O)c2cc(Cl)c(OC)c(C(=O)O)c2)cc1C(=O)O`, for which the TI in the assay on CEM-SS [3] is 1.7. Further, the IC50 in assay [1] is greater than 100 µM. In the assay with CCRF-CEM, this molecule came in with a CC50 greater than 316 µM. This molecule gave an EC50 in the assay on CEM-SS [4] of 180 µM.

In the assay with CEM-SS [3], `COC(=O)c1cc(C(=CCCO)c2cc(Br)c(OC)c(C(=O)OC)c2)cc(Br)c1OC` yielded a TI greater than 52. In addition, in assay [1], half-maximal inhibition (IC50) was put at 31.6 µM. The CC50 in the assay with CCRF-CEM was greater than 316 µM. Besides, in the assay with CEM-SS [4], the midpoint of the response, the EC50, lay at 6 µM.

`COC(=O)c1cc(C(=CCCOS(C)(=O)=O)c2cc(Cl)c(OC)c(C(=O)OC)c2)cc(Cl)c1OC` yielded an IC50 in assay [1] of 96 µM. Further, the EC50 entry in the assay with CEM-SS [2] is “Not Active”. In the assay on CCRF-CEM, this molecule had a CC50 of 6.9 µM.

In the assay on CEM-SS [3], `COC(=O)c1cc(C(=CCCN=[N+]=[N-])c2cc(Br)c(OC)c(C(=O)OC)c2)cc(Br)c1OC` had a TI greater than 278. The molecule further displayed an IC50 in assay [1] of 94 µM. The CC50 in the assay on CCRF-CEM was greater than 316 µM. The molecule also yielded an EC50 in the assay on CEM-SS [4] of 1.1 µM.

Molecule `CC1(C)OC(=O)c2cc(C(=CCCO)c3cc(Cl)c4c(c3)C(=O)OC(C)(C)O4)cc(Cl)c2O1` registered an IC50 in assay [1] greater than 100 µM. Further, the EC50 entry in the assay with CEM-SS [2] is given as “Not Active”. In the assay on CCRF-CEM, it took 18.8 µM to reach half-maximal cytotoxicity (CC50).

In assay [1], `COC(=O)c1cc(C(=CC(=O)OC(C)(C)C)c2cc(Cl)c(OC)c(C(=O)OC)c2)cc(Cl)c1OC` yielded a concentration for half-maximal inhibition (IC50) greater than 100 µM. In addition, the EC50 entry with CEM-SS [2] is reported as “Not Active”. In the assay with CCRF-CEM, this molecule showed a CC50 greater than 100 µM.

As for `COC(=O)c1cc(C(=CCCN)c2cc(Cl)c(OC)c(C(=O)OC)c2)cc(Cl)c1OC`, it took 63 µM to reach half-maximal inhibition in assay [1] (IC50). Moreover, the EC50 result in the assay on CEM-SS [2] is reported as “Not Active”. This molecule also gave a CC50 with CCRF-CEM of 15 µM.

`COC(=O)c1cc(C(=CCCCC(=O)O)c2cc(Cl)c(OC)c(C(=O)OC)c2)cc(Cl)c1OC` displayed a concentration for half-maximal inhibition (IC50) in assay [1] greater than 100 µM. Further, the EC50 entry with CEM-SS [2] was “Not Active”. Moreover, in the assay on CCRF-CEM, half-maximal cytotoxicity (CC50) was put at 100 µM.

Consider `CCCCCC=C(c1cc(I)c(OC)c(C(=O)OC)c1)c1cc(I)c(OC)c(C(=O)OC)c1`, for which it took 11 µM to reach half-maximal inhibition in assay [1] (IC50). Also, the EC50 result in the assay on CEM-SS [2] was “Not Active”. This molecule showed a CC50 in the assay on CCRF-CEM greater than 316 µM.

`COC(=O)c1cc(C(=CCCO)c2cc(Cl)c(OC)c(C(=O)OC)c2)cc(Cl)c1OC` registered a TI in the assay with CEM-SS [3] of 2. In assay [1], this molecule came in with an IC50 greater than 100 µM. Besides, half-maximal cytotoxicity with CCRF-CEM (CC50) was put at 16.8 µM. The same molecule yielded an EC50 with CEM-SS [4] of 8.6 µM.

In the case of `COC(=O)c1cc(C(=CCCCCO)c2cc(Cl)c(OC)c(C(=O)OC)c2)cc(Cl)c1OC`, in the assay on CEM-SS [2], the EC50 entry was “Not Active”. The midpoint of cytotoxicity in the assay with CCRF-CEM, the CC50, lay at 10.2 µM.

As to `CC1(C)OC(=O)c2cc(C(=CCCBr)c3cc(Cl)c4c(c3)C(=O)OC(C)(C)O4)cc(Cl)c2O1`, the half-maximal inhibitory concentration (IC50) in assay [1] is greater than 100 µM. The EC50 result with CEM-SS [2] is reported as “Not Active”. The molecule also gave a CC50 in the assay on CCRF-CEM of 176 µM.

The molecule `COC=C(c1cc(Br)c(OC)c(C(=O)OC)c1)c1cc(Br)c(OC)c(C(=O)OC)c1` came in with a 50% inhibitory concentration (IC50) in assay [1] greater than 100 µM. Moreover, the half-maximal effective concentration (EC50) result in the assay on CEM-SS [2] is recorded as “Not Active”. The molecule further returned a CC50 in the assay with CCRF-CEM of 22 µM.
